Test results from ChEMBL document CHEMBL1772972, “Differential gene expression in rat vascular smooth muscle cells following treatment with coptisine exerts a selective antiproliferative effect” (2011).
Activity calls are given as the source filed them. The rule behind the calls is not given here.

Tests used:
[1] = Growth inhibition against rat VSMC after 72 hrs by MTT assay; format: functional
Method in brief: (§1)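 Cells are seeded at 1 × 10^4/well in 24-well plates and cultured 24 h. Alkaloid is then added at increasing concentrations for 72 h. Medium is renewed and MTT added at 1 mg/mL for 4 h. Formazan is dissolved in SDS and A570 read. Growth % = (treated − time 0)/(control − time 0). GI50 is taken from the curves. Data are mean ± SE of 3 wells. Primary VSMCs come from aortas of 10-week male Sprague-Dawley rats, used at passages 5–15.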

[2] = tested on: A10; assay: Growth inhibition against rat A10 cells after 72 hrs by MTT assay; format: functional; settings: A10, 72 h
[3] = tested on: A10; assay: Downregulation of Impk mRNA expression in rat A10 cells at 30 uM after 24 hrs by quantitative RT-PCR analysis; format: functional, cell-based
Method in brief: (§2)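 A10 rat aortic smooth muscle cells were seeded at 6 × 10^4 cells/well in 6-well plates and exposed to 30 μM alkaloid for 24 h at 37 °C in 5% CO2. The cells were then harvested and target mRNA levels were quantified by quantitative RT-PCR.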

[4] = Growth inhibition against human RKN cells after 48 hrs by MTT assay; format: functional
Method in brief: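 RKN human ovarian leiomyosarcoma cells are seeded at 2 × 10^4/well in 24-well plates and cultured 24 h. Alkaloid is then added at increasing concentrations for 48 h. Medium is renewed and MTT added at 200 μg/mL for 4 h. Formazan is dissolved in SDS and A570 read. Growth % is calculated relative to time-0 and untreated absorbances. GI50 is taken from the curves. Data are mean ± SE of 3 wells.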

[5] = tested on: A10; assay: Downregulation of Scd2 mRNA expression in rat A10 cells at 30 uM after 24 hrs by quantitative RT-PCR analysis; format: functional, cell-based; method in brief: as §2
[6] = Antiproliferative activity against rat VSMC assessed as cell growth inhibition; format: functional; method in brief: as §1
[7] = Growth inhibition against human SKN cells after 72 hrs by MTT assay; format: functional
Method in brief: (§3)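 Cells were seeded in 24-well plates (SKN 1 × 10^4, G-402 2 × 10^4 cells/well) and cultured for 24 h. Alkaloid was then added, for 72 h with SKN or 48 h with G-402, and the medium was renewed. MTT was added (SKN 400 μg/mL, G-402 200 μg/mL) for 4 h, formazan was solubilized in SDS, and A570 was read. Growth % was corrected for time-0 absorbance relative to control, with 3 wells per point, and GI50 was derived from the concentration–growth data.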

[8] = tested on: A10; assay: Down regulation of Prim2 mRNA expression in rat A10 cells at 30 uM after 24 hrs by quantitative RT-PCR analysis; format: functional, cell-based; method in brief: as §2
[9] = tested on: G-402; assay: Growth inhibition against human G402 cells after 48 hrs by MTT assay; format: functional; settings: G-402, 48 h; method in brief: as §3
[10] = tested on: A10; assay: Upregulation of Rgc32 mRNA expression in rat A10 cells at 3 to 30 uM […] by quantitative RT-PCR analysis; format: functional, cell-based
Method in brief: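 A10 cells were plated at 6.0 × 10^4 cells/well in 6-well plates. They were treated across a concentration series for 24 h, or for 1, 3, 6, 12 or 24 h in a time course. Rgc32 mRNA was then measured by quantitative RT-PCR. Results are mean ± SD of 3 wells, compared against untreated control.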

[11] = tested on: A10; assay: Upregulation of Rgc32 mRNA expression in rat A10 cells at 3 to 30 uM after 24 hrs by quantitative RT-PCR analysis; format: functional, cell-based
[12] = tested on: A10; assay: Cell cycle arrest in Gadd45a overexpressing rat A10 cells assessed as accumulation at G2/M phase; format: functional, cell-based
[13] = tested on: A10; assay: Cell cycle arrest in Rgc32 overexpressing rat A10 cells assessed as accumulation at G2/M phase; format: functional, cell-based
[14] = tested on: A10; assay: Upregulation of in Gadd45a mRNA expression in rat A10 cells at 3 uM after 24 hrs by quantitative RT-PCR analysis; format: functional, cell-based
[15] = tested on: A10; assay: Upregulation of Rgc32 mRNA expression in rat A10 cells at 3 uM after 24 hrs by quantitative RT-PCR analysis; format: functional, cell-based
[16] = tested on: A10; assay: Upregulation of Rgc32 mRNA expression in rat A10 cells at 30 uM after 24 hrs by quantitative RT-PCR analysis relative to control; format: functional
[17] = tested on: A10; assay: Upregulation of p53 mRNA expression in rat A10 cells at 3 to 30 uM after 24 hrs by quantitative RT-PCR analysis; format: functional, cell-based
[18] = tested on: A10; assay: Upregulation of Gadd45a mRNA expression in rat A10 cells at 30 uM after 6 hrs by quantitative RT-PCR analysis; format: functional, cell-based
[19] = Upregulation of Gadd45a mRNA expression in rat 3Y1 cells at 30 uM after 24 hrs by quantitative RT-PCR analysis; format: functional, cell-based
[20] = tested on: A10; assay: Upregulation of Gadd45a mRNA expression in rat A10 cells at 30 uM after 3 hrs by quantitative RT-PCR analysis; format: functional, cell-based
[21] = tested on: A10; assay: Upregulation of Gadd45a mRNA expression in rat A10 cells at 30 uM after 24 hrs by quantitative RT-PCR analysis relative to control; format: functional
[22] = Upregulation of Rgc32 mRNA expression in rat 3Y1 cells at 3 to 30 uM after 24 hrs by quantitative RT-PCR analysis; format: functional, cell-based
[23] = Growth inhibition against mouse BC3H1 cells after 72 hrs by MTT assay; format: functional; settings: BC3H-1, 72 h; method in brief: as §1
[24] = tested on: A10; assay: Upregulation of p21 mRNA expression in rat A10 cells at 3 to 30 uM after 24 hrs by quantitative RT-PCR analysis; format: functional, cell-based
[25] = tested on: A10; assay: Upregulation of Jak2 mRNA expression in rat A10 cells at 30 uM after 24 hrs by quantitative RT-PCR analysis; format: functional, cell-based; method in brief: as §2
[26] = tested on: A10; assay: Upregulation of Calm1 mRNA expression in rat A10 cells at 30 uM after 24 hrs by quantitative RT-PCR analysis; format: functional, cell-based; method in brief: as §2
[27] = tested on: A10; assay: Upregulation of Ogfrl1 mRNA expression in rat A10 cells at 30 uM after 24 hrs by quantitative RT-PCR analysis; format: functional, cell-based; method in brief: as §2

SMILES	GI50 [1] [µM]	GI50 [2] [µM]	Activity [3]	GI50 [4] [µM]	Activity [5]	GI50 [6] [µM]	GI50 [7] [µM]	Activity [8]	GI50 [9] [µM]	Activity [10]	other results
COc1ccc2cc3[n+](cc2c1OC)CCc1cc2c(cc1-3)OCO2 [BERBERINE CHLORIDE]	95.1	102	Active	49.6	Active	95.1	15.9	Active	11.9	inactive	
[Cl-].c1c2c(cc3c1OCO3)-c1cc3ccc4c(c3c[n+]1CC2)OCO4 [COPTISINE CHLORIDE]	3.35	4.49	Active	33	Active	3.3	11.8	Active	19.1	inactive	Activity [11]: Active; Activity [12]: Active; Activity [13]: Active; Activity [14]: inactive; Activity [15]: inactive; fold change (FC) [16]: 3.5; Activity [17]: inactive; Activity [18]: inactive; fold change (FC) [19]: 1.5; Activity [20]: Active; fold change (FC) [21]: 8; Activity [22]: inactive; GI50 [23]: 105 µM; Activity [24]: Active
COc1cc2c(cc1OC)-c1cc3ccc(OC)c(OC)c3c[n+]1CC2 [PALMATINE CHLORIDE]			Active		Active		57.4	Active	83.1	inactive	Activity [25]: Active; Activity [26]: Active; Activity [27]: Active
